# Assay results: ChEMBL document CHEMBL1914358, “Virtual screening targeting the urokinase receptor, biochemical and cell-based studies, synthesis, pharmacokinetic characterization, and effect on breast tumor metastasis” (J Med Chem, 2011)
# Calls of active or inactive are those of the source. The rule behind the calls is not given here.
# What was measured:
# [1] = biological target: Urokinase plasminogen activator surface receptor (Homo sapiens, UniProt Q03405); experiment: Displacement of […] peptide from human uPAR expressed in drosophila S2 cells by fluorescence polarization assay
# Sequence of Urokinase plasminogen activator surface receptor (Q03405 whole entry, the tested form may be a part): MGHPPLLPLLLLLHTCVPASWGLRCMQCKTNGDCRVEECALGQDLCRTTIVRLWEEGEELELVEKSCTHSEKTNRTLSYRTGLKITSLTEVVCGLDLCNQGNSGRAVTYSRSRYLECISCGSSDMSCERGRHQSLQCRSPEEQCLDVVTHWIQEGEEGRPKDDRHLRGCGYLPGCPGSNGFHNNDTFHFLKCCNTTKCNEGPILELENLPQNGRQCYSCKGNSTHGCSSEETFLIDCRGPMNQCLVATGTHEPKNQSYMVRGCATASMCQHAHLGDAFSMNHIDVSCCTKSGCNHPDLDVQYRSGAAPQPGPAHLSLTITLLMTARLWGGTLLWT
# Method in brief: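 Soluble human uPAR (residues 1-283), from stably transfected Drosophila S2 cells, was used at 500 nM with 100 nM AE147-FAM. Inhibitor range 0.78-100 μM in 0.01% Triton X-100/PBS, final 2% DMSO, triplicate. Polarization was read immediately at room temperature (ex 485/em 530 nm).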
# MDA-MB-231 [2] = experiment: Induction of necrosis in human MDA-MB-231 cells at 50 uM after 24 hrs by annexin V-FITC and propidium iodide staining relative to control; assay type: functional
# Method in brief: (§1)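 MDA-MB-231 grown in DMEM/10% FBS with penicillin/streptomycin, 37 °C, 5% CO2, to 80–90% confluence; exposed to compound or 1% DMSO control for 24 h. Cells detached, washed in cold PBS, 1×10^5 cells in binding buffer stained with annexin V-FITC and propidium iodide 15 min at 25 °C in the dark, analysed by flow cytometry; apoptotic = annexin V+/PI−, necrotic = annexin V+/PI+.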
# MDA-MB-231 [3] = experiment: Induction of apoptosis in human MDA-MB-231 cells assessed as apoptotic cells at 50 uM after 24 hrs by annexin V-FITC and propidium iodide staining (reference value: 4%); assay type: functional; method in brief: as §1
# [4] = biological target: T1, Matrix metalloproteinase-9 (Homo sapiens, UniProt P14780); experiment: Inhibition of human MMP-9 activity in human MDA-MB-231 cells assessed as ECM degradation after 24 hrs by gelatin zymography assay; assay type: cell-based
# T1 sequence (P14780 whole entry): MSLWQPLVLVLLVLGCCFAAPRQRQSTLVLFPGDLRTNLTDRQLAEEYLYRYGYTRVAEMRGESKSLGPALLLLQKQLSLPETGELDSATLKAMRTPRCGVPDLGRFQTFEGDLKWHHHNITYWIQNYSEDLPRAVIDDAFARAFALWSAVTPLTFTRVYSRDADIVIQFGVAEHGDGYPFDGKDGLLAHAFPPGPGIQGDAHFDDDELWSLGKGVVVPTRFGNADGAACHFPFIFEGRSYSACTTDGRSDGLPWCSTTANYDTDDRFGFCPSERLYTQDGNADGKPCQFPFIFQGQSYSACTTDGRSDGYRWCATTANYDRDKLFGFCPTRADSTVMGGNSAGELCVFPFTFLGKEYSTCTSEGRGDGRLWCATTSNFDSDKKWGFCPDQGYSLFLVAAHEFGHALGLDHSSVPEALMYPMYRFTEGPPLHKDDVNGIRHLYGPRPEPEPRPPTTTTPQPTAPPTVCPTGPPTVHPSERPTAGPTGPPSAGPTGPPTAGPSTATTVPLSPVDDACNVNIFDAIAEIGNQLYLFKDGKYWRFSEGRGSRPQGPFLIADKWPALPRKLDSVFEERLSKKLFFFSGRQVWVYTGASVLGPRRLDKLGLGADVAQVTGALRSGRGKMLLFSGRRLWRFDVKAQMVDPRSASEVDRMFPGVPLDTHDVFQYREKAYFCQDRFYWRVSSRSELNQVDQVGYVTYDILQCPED
# MDA-MB-231 [5] = experiment: (§2) Inhibition of human MAPK phosphorylation in MDA-MB-231 cells at 100 uM after 30 mins by Western blot analysis; assay type: cell-based
# Method in brief: (§3)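 MDA-MB-231 cells were exposed to 100 μM compound or 1% DMSO for 30 min and lysed in RIPA buffer with protease and phosphatase inhibitors. Equal protein was run on 4-12% gels under non-reducing conditions and transferred to nitrocellulose. Detection used HRP secondary antibody and chemiluminescence.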
# Cytochrome P450 2C9 = Cytochrome P450 2C9 (Homo sapiens, UniProt P11712); experiment: Inhibition of CYP2C9 at 1 uM by fluorsecence-based assay; assay type: ADME
# Sequence of Cytochrome P450 2C9 (P11712 whole entry): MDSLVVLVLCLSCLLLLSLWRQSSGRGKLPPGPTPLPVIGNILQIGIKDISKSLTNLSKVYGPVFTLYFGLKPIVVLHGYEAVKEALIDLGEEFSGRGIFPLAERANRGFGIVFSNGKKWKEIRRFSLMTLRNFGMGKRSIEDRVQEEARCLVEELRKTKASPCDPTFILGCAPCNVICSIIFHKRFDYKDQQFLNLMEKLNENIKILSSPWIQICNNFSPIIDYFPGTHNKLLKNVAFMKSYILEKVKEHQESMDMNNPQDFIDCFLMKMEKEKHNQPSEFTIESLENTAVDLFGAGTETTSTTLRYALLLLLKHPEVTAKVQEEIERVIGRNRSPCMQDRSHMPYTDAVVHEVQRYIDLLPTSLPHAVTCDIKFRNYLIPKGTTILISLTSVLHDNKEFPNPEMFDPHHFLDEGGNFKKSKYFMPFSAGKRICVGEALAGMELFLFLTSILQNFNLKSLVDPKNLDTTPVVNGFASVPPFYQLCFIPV
# Method in brief: (§4)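 Fluorescence-based CYP2C9 assay measuring inhibition of fluorescent substrate metabolism at the stated concentration. Sulphaphenazole at 5 μM served as positive control.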
# CYP2C9 [6] = biological target: T2, CYP2C9 (Homo sapiens, UniProt P11712); experiment: Inhibition of CYP2C9 at 25 uM by fluorsecence-based assay; assay type: ADME; method in brief: as §4
# T2 sequence (P11712 whole entry): as above
# Nucleic Acid [7] = experiment: Displacement of ethidium bromide from salmon sperm DNA at 1 uM by fluorescence assay; assay type: nucleic-acid assay; conditions: Salmonidae
# Method in brief: (§5)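 Fluorescent intercalator displacement: loss of fluorescence from ethidium bromide bound to salmon sperm DNA, excitation 530 nm, at the stated compound concentration.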
# Nucleic Acid [8] = experiment: Displacement of ethidium bromide from salmon sperm DNA at 10 uM by fluorescence assay; assay type: nucleic-acid assay; conditions: Salmonidae; method in brief: as §5
# Nucleic Acid [9] = experiment: Displacement of ethidium bromide from salmon sperm DNA at 25 uM by fluorescence assay; assay type: nucleic-acid assay; conditions: Salmonidae; method in brief: as §5
# MDA-MB-231 [10] = experiment: Antimetastatic activity in human MDA-MB-231 cells assessed as inhibition of cell invasion after 3 hrs by transwell assay; assay type: functional, cell-based; conditions: MDA-MB-231, 3 h
# MDA-MB-231 [11] = experiment: Antimetastatic activity in human MDA-MB-231 cells assessed as inhibition of cell migration after 3 hrs by transwell assay; assay type: functional, cell-based; conditions: MDA-MB-231, 3 h
# Method in brief: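 Serum-starved (4 h) subconfluent cells, 5 × 10^4 in 0.1% FBS DMEM with compound or 1.0% DMSO, were placed in upper chambers of inserts with fibronectin-coated undersides (30 μg/ml). After 3 h at 37°C, 5% CO2, cells on the underside were methanol-fixed, hematoxylin-stained and counted in ten fields (×200). Triplicate; mean ± SE.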
# MDA-MB-231 [12] = experiment: Antimetastatic activity in human MDA-MB-231 cells assessed as inhibition of cell adhesion after 90 mins by crystal violet staining; assay type: functional, cell-based; conditions: MDA-MB-231, 1.5 h
# Method in brief: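 Wells were coated with 15 μg/ml fibronectin for 1 h at room temperature, then blocked with 3% heat-denatured BSA for 1 h at 37°C. Subconfluent cells were trypsinized, quenched with soybean trypsin inhibitor and washed in serum-free medium. 2 × 10^4 cells per well with compound, quadruplicate, 90 min at 37°C. Adherent cells were read by crystal violet at 570 nm; mean ± SE.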
# HUVEC = experiment: Antiangiogenic activity in human HUVEC cells assessed as inhibition of tube formation by matrigel-based tube formation assay
# MDA-MB-231 [13] = experiment: Antiproliferative activity against human MDA-MB-231 cells assessed as decrease in cell viability after 3 days by MTT assay; assay type: functional, cell-based; conditions: MDA-MB-231, 72 h
# Method in brief: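 Cells were grown at 37°C in 10% FBS-DMEM with serially diluted compound, made from 5 mM DMSO stock diluted 1:50 in medium, for 3 days. Viability was read by MTT absorbance at 570 and 630 nm.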
# MDA-MB-231 [14] = experiment: Induction of apoptosis in human MDA-MB-231 cells at 50 uM after 24 hrs by annexin V-FITC and propidium iodide staining relative to control; assay type: functional; method in brief: as §1
# [15] = biological target: T1, Matrix metalloproteinase-9; experiment: Inhibition of human MMP-9 activity in human MDA-MB-231 cells assessed as ECM degradation at 50 uM after 24 hrs by gelatin zymography assay; assay type: cell-based
# Method in brief: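 Cells were treated with compound in serum-free medium for 24 h, and conditioned medium was concentrated and protein-normalized. Samples were run on 10% SDS gels containing 1 mg/ml gelatin. Clear bands were quantified after Coomassie staining.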
# [16] = Cmax in mouse at 100 mg/kg, po administered as single dose after 5 hrs by HPLC-MS/MS analysis; assay type: ADME, organism-based; design: dose 100 mg/kg, route oral; conditions: in vivo
# [17] = Tmax in mouse at 100 mg/kg, po administered as single dose by HPLC-MS/MS analysis; assay type: ADME, organism-based; design: dose 100 mg/kg, route oral; conditions: in vivo
# [18] = Half life in mouse at 100 mg/kg, po administered as single dose by HPLC-MS/MS analysis; assay type: ADME, organism-based; design: dose 100 mg/kg, route oral; conditions: in vivo
# [19] = Antitumor activity against human […] cells xenografted in NOD/SCID mouse assessed as decrease in tumor volume at 150 mg/kg, po qd administered 18 days post-implantation measured after 68 days; assay type: functional; design: scale not given: the % may be the effect or the level left
# Method in brief: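 Female NOD/SCID mice bearing mammary fat pad TMD-231 tumours were randomized and dosed from day 18 post-implantation by daily oral gavage at 150 mg/kg or vehicle (n = 11). Caliper measurements were taken over 68 days; volume = (shorter² × longer)/2.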
# [20] = Toxicity in po dosed NOD/SCID mouse xenografted human […] cells; assay type: organism-based; conditions: in vivo
# TMB-231 = experiment: Antitumor activity against human […] cells xenografted in NOD/SCID mouse assessed as reduction in lung metastatic lesions at 150 mg/kg, po qd administered 18 days post-implantation measured after 68 days; assay type: functional, organism-based; design: dose 150 mg/kg
# Method in brief: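 Female NOD/SCID mice with mammary fat pad TMD-231 tumours received daily oral gavage at 150 mg/kg or vehicle from day 18 (n = 11). At study end lungs were removed and H&E stained. Metastasis number and size were assessed in 2-5 fields per sample and scored 1+ to 4+ relative to the highest sample by a blinded pathologist.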
# [21] = system: hERG potassium channel KCNH2 (Homo sapiens); experiment: Inhibition of human ERG potassium channel (hERG) at 25 uM by fluorescence polarization assay
# [22] = AUC (0 to infinity) in mouse at 50 mg/kg, po administered as single dose by HPLC-MS/MS analysis; conditions: plasma
# [23] = Apparent oral clearance in mouse at 50 mg/kg administered as single dose by HPLC-MS/MS analysis; conditions: in vivo
# [24] = as §2; assay type: cell-based; conditions: MDA-MB-231, 0.5 h; method in brief: as §3
# [25] = biological target: Focal adhesion kinase 1 (Homo sapiens) (UniProt Q05397); experiment: Inhibition of human FAK phosphorylation in MDA-MB-231 cells at 100 uM after 30 mins by Western blot analysis; assay type: cell-based; method in brief: as §3
# Sequence of Focal adhesion kinase 1 (Homo sapiens) (Q05397 2-1052 limits assumed): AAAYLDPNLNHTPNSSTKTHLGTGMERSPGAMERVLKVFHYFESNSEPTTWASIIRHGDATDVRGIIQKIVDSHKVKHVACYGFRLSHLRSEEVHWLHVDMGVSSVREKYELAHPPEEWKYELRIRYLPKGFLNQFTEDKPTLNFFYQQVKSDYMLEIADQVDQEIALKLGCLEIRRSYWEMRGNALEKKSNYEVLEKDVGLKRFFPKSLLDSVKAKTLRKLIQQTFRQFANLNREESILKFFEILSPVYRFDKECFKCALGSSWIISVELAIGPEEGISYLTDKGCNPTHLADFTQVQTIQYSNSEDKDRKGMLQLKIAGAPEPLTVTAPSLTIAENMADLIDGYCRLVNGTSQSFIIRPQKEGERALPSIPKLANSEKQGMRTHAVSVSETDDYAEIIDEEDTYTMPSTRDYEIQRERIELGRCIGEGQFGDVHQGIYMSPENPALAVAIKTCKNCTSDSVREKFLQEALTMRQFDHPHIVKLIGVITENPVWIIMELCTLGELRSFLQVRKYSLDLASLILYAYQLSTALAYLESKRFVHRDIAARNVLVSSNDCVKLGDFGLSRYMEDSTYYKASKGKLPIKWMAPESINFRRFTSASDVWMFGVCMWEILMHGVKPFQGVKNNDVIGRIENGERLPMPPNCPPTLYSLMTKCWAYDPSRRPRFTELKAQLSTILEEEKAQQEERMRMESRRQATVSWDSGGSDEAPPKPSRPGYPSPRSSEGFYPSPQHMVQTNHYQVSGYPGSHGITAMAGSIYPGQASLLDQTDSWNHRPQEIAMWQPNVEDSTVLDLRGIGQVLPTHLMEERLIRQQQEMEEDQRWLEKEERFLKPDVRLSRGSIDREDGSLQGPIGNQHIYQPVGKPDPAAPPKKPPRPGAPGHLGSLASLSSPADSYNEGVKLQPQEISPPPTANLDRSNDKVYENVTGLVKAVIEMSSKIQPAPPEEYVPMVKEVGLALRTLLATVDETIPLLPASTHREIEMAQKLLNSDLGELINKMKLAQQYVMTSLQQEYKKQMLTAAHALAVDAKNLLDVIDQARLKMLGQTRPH
# [26] = biological target: Proto-oncogene tyrosine-protein kinase Src (Homo sapiens) (UniProt P12931); experiment: Inhibition of human SRC phosphorylation in MDA-MB-231 cells at 100 uM after 30 mins by Western blot analysis; assay type: cell-based; method in brief: as §3
# Sequence of Proto-oncogene tyrosine-protein kinase Src (Homo sapiens) (P12931 2-536 limits assumed): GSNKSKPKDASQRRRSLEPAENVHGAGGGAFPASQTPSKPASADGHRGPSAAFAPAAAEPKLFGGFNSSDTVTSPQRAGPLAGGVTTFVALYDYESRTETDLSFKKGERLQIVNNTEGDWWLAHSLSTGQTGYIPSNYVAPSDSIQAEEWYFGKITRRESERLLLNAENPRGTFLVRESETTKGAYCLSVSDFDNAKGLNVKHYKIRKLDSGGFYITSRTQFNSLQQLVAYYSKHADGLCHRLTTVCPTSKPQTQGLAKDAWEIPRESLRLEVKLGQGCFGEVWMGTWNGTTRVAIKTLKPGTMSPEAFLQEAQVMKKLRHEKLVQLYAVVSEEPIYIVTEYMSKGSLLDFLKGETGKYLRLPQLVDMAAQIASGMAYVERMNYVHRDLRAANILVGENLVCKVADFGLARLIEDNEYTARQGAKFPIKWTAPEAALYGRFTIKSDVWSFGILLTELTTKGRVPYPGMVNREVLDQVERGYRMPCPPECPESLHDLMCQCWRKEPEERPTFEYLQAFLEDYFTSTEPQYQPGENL
# [27] = system: hERG potassium channel KCNH2 (Homo sapiens); experiment: Inhibition of human ERG channel at 25 uM =
# [28] = system: hERG potassium channel KCNH2 (Homo sapiens); experiment: Inhibition of human ERG potassium channel (hERG) at 1 uM by fluorescence polarization assay
# [29] = system: hERG potassium channel KCNH2 (Homo sapiens); experiment: Inhibition of human ERG potassium channel (hERG) at 10 uM by fluorescence polarization assay
# CYP2C9 [30] = biological target: T2, CYP2C9; experiment: Inhibition of CYP2C9 at 5 uM by fluorsecence-based assay
structure (smiles),measurement,setting,value
CN(C)c1ccc(CNCCC(Cc2ccccc2)c2ccc3c(c2)OCO3)cc1 (racemic),Ki,[1],20 µM
same,Activity,MDA-MB-231 [2],22%
same,Activity,MDA-MB-231 [3],46%
same,inhibition,[4],Dose-dependent effect
same,inhibition,MDA-MB-231 [5],Active
same,inhibition (INH),Cytochrome P450 2C9,Active
same,inhibition at 25 µM,CYP2C9 [6],80%
same,inhibition,Nucleic Acid [7],inactive
same,inhibition,Nucleic Acid [8],inactive
same,inhibition,Nucleic Acid [9],30%
Cc1cc(C)cc(NC(=O)c2cnn(-c3ccc(C(C)C)cc3)c2C2CCNCC2)c1,Activity,[1],Dose-dependent effect
same,IC50,MDA-MB-231 [10],30 µM
same,IC50,MDA-MB-231 [11],40 µM
same,IC50,MDA-MB-231 [12],45 µM
same,IC50,HUVEC,3 µM
same,IC50,MDA-MB-231 [13],6 µM
same,Activity,MDA-MB-231 [14],51%
same,Activity,MDA-MB-231 [2],21%
same,IC50,[4],25 µM
same,inhibition,[4],Dose-dependent effect
same,inhibition,[15],93%
same,inhibition,MDA-MB-231 [5],Active
same,inhibition at 25 µM,CYP2C9 [6],20%
same,inhibition,Nucleic Acid [7],inactive
same,inhibition,Nucleic Acid [8],inactive
same,inhibition,Nucleic Acid [9],< 10%
same,Cmax,[16],4410 ng/mL
same,Tmax,[17],1 h
same,half-life,[18],2.18 h
same,Activity,[19],20%
same,MTD,[20],150 mg/kg
same,Activity,TMB-231,Active
same,inhibition,[21],60%
same,AUC(0-inf),[22],47200 ng·h/mL
same,CL/F,[23],0.7 mL/min
c1ccc(C[C@H](CCNCc2ccc3c(c2)OCO3)c2ccc3c(c2)OCO3)cc1 (racemic),Activity,[1],Dose-dependent effect
same,IC50,[24],20 µM
same,inhibition,[25],inactive
same,inhibition,[26],inactive
same,inhibition (INH),Cytochrome P450 2C9,Active
same,inhibition at 25 µM,CYP2C9 [6],80%
same,inhibition,Nucleic Acid [7],inactive
same,inhibition,Nucleic Acid [8],inactive
same,inhibition,Nucleic Acid [9],30%
same,inhibition,[27],Active
same,inhibition,[28],Active
same,inhibition,[29],Active
Nc1ccc(S(=O)(=O)Nc2ccnn2-c2ccccc2)cc1 [SULFAPHENAZOLE],inhibition at 5 µM,CYP2C9 [30],69%
